Results published in ChEMBL document CHEMBL5620421, “2,6-Disubstituted 7-(naphthalen-2-ylmethyl)-7H-purines as a new class of potent antitubercular agents inhibiting DprE1” (Eur J Med Chem, 2023).
≈ marks a conversion by molar mass, not a printed value. Calls of active or inactive are those of the source. No cut-off for these calls is given here.

How the values were obtained:
[1] = system: Mycobacterium tuberculosis; assay: Antibacterial activity against Mycobacterium tuberculosis H37Rv assessed as inhibition of bacterial growth by micro-broth dilution method; type: functional
Summary of the method: (§1)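 Micromethod MIC in Sula's semisynthetic medium. MIC is the lowest concentration inhibiting >99% of the mycobacterial population. Isoniazid was the standard drug.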

[2] = system: Mycobacterium tuberculosis; assay: Antibacterial activity against Mycobacterium tuberculosis H37Rv (ATCC 27294) assessed as inhibition of bacterial growth incubated for 14 days; type: functional; settings: 336 h, time 14 day; summary of the method: as §1
Staphylococcus aureus [3] = assay: Antibacterial activity against Staphylococcus aureus C1947 assessed as inhibition of bacterial growth incubated for 24 to 48 hrs by microdilution broth method; type: functional, organism-based; settings: time 24-48 hrs
Summary of the method: (§2)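 Clinical isolates kept at –70 °C and subcultured twice on Mueller-Hinton agar, using the second subculture. Broth microdilution in Mueller-Hinton broth at pH 7.4 with two-fold serial compound dilutions and DMSO ≤1% final. Inoculum was 10 μL of a 1.5 × 10⁸ CFU/mL suspension. Incubated at 36 °C ± 1 °C and read at 24 h and 48 h. MIC taken as 95% growth inhibition.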

Mycobacterium avium [4] = assay: Antitubercular activity against Mycobacterium avium CNCTC My 330/88 assessed as inhibition of bacterial growth measured after 14 days of incubation by Sulas semisynthetic medium based assay; type: functional; settings: CNCTC My 330/88, 336 h, time 14 day
Summary of the method: (§3)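 M. avium was tested by the micromethod in Sula's semisynthetic medium. Compounds in DMSO at 1000 to 0.5 μmol/L. Incubation at 37 °C, read at 14 and 21 days. MIC is the lowest concentration giving >99% growth inhibition.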

Klebsiella pneumoniae [5] = assay: Antibacterial activity against ESBL positive Klebsiella pneumoniae C1914 assessed as inhibition of bacterial growth incubated for 24 to 48 hrs by microdilution broth method; type: functional, organism-based; settings: time 24-48 hrs; summary of the method: as §2
Mycobacterium avium [6] = assay: Antitubercular activity against Mycobacterium avium CNCTC My 330/88 assessed as inhibition of bacterial growth measured after 21 days of incubation by Sulas semisynthetic medium based assay; type: functional; settings: CNCTC My 330/88, 504 h, time 21 day; summary of the method: as §3
Mycobacterium kansasii [7] = assay: Antitubercular activity against Mycobacterium kansasii CNCTC My 235/80 assessed as inhibition of bacterial growth measured after 21 days of incubation by Sulas semisynthetic medium based assay; type: functional; settings: CNCTC My 235/80, 504 h, time 21 day
Summary of the method: (§4)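 Micromethod in Sula's semisynthetic medium. MIC is the lowest concentration inhibiting >99% of the mycobacterial population. Isoniazid was the standard.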

Escherichia coli = assay: Antibacterial activity against Escherichia coli A1235 assessed as inhibition of bacterial growth incubated for 24 to 48 hrs by microdilution broth method; type: functional, organism-based; settings: time 24-48 hrs; summary of the method: as §2
Mycobacterium kansasii [8] = assay: Antitubercular activity against Mycobacterium kansasii CNCTC My 235/80 assessed as inhibition of bacterial growth measured after 14 days of incubation by Sulas semisynthetic medium based assay; type: functional; settings: CNCTC My 235/80, 336 h, time 14 day; summary of the method: as §4
[9] = Selectivity index, ratio of IC50 for cytotoxicity against human HepG2 cells by MTT assay to MIC99 for antitubercular activity against Mycobacterium tuberculosis CNCTC My 331/88 (H37Rv) assessed as inhibition of bacterial growth measured after 14 days of incubation; type: functional; settings: time 14 day
Summary of the method: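 HepG2 cells, 15 × 10³/well, were attached overnight and exposed 24 h to serial dilutions (DMSO ≤1%). Read by MTT at 0.5 mg/mL for 1 h and 570 nm. IC50 from 4-parameter regression, three independent experiments in triplicate. SI is HepG2 IC50 divided by H37Rv MIC99.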

[10] = system: Staphylococcus epidermidis; assay: Antibacterial activity against Staphylococcus epidermidis C1936 assessed as inhibition of bacterial growth incubated for 24 to 48 hrs by microdilution broth method; type: functional, organism-based; settings: time 24-48 hrs; summary of the method: as §2
[11] = system: Mycobacterium tuberculosis; assay: Antitubercular activity against Mycobacterium tuberculosis CNCTC My 331/88 (H37Rv) assessed as inhibition of bacterial growth measured after 14 days of incubation by Sulas semisynthetic medium based assay; type: functional; settings: 336 h, time 14 day; summary of the method: as §1
Staphylococcus aureus [12] = assay: Antibacterial activity against methicilin-resistant Staphylococcus aureus C1923 assessed as inhibition of bacterial growth incubated for 24 to 48 hrs by microdilution broth method; type: functional, organism-based; settings: time 24-48 hrs
Summary of the method: (§5)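 Clinical isolates, stored at −70 °C, were passaged twice on Mueller-Hinton agar. Broth microdilution in Mueller-Hinton broth, pH 7.4, with twofold serial dilutions. DMSO was at most 1% final. Inoculum 1.5 × 10⁸ CFU/mL suspension. MIC is 95% growth inhibition, read after 24 and 48 h at 36 °C.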

Mycobacterium kansasii [13] = assay: Antitubercular activity against Mycobacterium kansasii CNCTC My 235/80 assessed as inhibition of bacterial growth measured after 7 days of incubation by Sulas semisynthetic medium based assay; type: functional; settings: CNCTC My 235/80, 168 h, time 7 day; summary of the method: as §4
HepG2 = assay: Cytotoxicity against human HepG2 cells incubated for 24 hrs by MTT assay; type: functional, cell-based; settings: HepG2, 24 h
Summary of the method: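 HepG2 cells in DMEM with 10% FBS, seeded at 15 × 10³ cells/well and attached overnight. Exposed for 24 h to serial dilutions prepared from DMSO stocks, final DMSO ≤1%. Then given fresh medium with 0.5 mg/mL MTT for 1 h at 37 °C. Formazan dissolved in DMSO and read at 570 nm. IC50 from 4-parameter nonlinear regression; three independent experiments in triplicate, mean ± SD.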

[14] = system: Mycobacterium tuberculosis; assay: Antitubercular activity against Mycobacterium tuberculosis CNCTC My 331/88 (H37Rv) assessed as inhibition of bacterial growth measured after 21 days of incubation by Sulas semisynthetic medium based assay; type: functional; settings: 504 h, time 21 day; summary of the method: as §1
Enterococcus faecium = assay: Antibacterial activity against vancomycin-resistant Enterococcus faecium assessed as inhibition of bacterial growth incubated for 24 to 48 hrs by microdilution broth method; type: functional, organism-based; settings: time 24-48 hrs; summary of the method: as §5
Pseudomonas aeruginosa = assay: Antibacterial activity against multidrug-resistant Pseudomonas aeruginosa A1245 assessed as inhibition of bacterial growth incubated for 24 to 48 hrs by microdilution broth method; type: functional, organism-based; settings: time 24-48 hrs; summary of the method: as §5
Klebsiella pneumoniae [15] = assay: Antibacterial activity against ESBL negative Klebsiella pneumoniae C1950 assessed as inhibition of bacterial growth incubated for 24 to 48 hrs by microdilution broth method; type: functional, organism-based; settings: time 24-48 hrs; summary of the method: as §2

Row | Structure (SMILES) | MIC [1] [ng/mL] | MIC [2] [ng/mL] | Activity (Staphylococcus aureus [3]) | MIC99 (Mycobacterium avium [4]) [µM] | Activity (Klebsiella pneumoniae [5]) | MIC99 (Mycobacterium avium [6]) [µM] | MIC99 (Mycobacterium kansasii [7]) [µM] | Activity (Escherichia coli) | MIC99 (Mycobacterium kansasii [8]) [µM] | Selectivity Index [9] | Activity [10] | MIC99 [11] [µM] | Activity (Staphylococcus aureus [12]) | MIC99 (Mycobacterium kansasii [13]) [µM] | IC50 (HepG2) [µM] | MIC99 [14] [µM] | Activity (Enterococcus faecium) | Activity (Pseudomonas aeruginosa) | Activity (Klebsiella pneumoniae [15])
1 | O=c1nc(N2CCN(CC3CCCCC3)CC2)sc2c([N+](=O)[O-])cc(C(F)(F)F)cc12 [MACOZINONE] | ≤ 0.19 |  |  |  |  |  |  |  |  |  |  |  |  |  |  |  |  |  | 
2 | O=C1CCc2c(OC[C@]3(O)CCN(c4c(F)cc(Cl)cc4F)C[C@H]3O)ccc(F)c2N1 [QUABODEPISTAT] |  | 0.5 (≈ 1.09 nM) |  |  |  |  |  |  |  |  |  |  |  |  |  |  |  |  | 
3 | C[C@H]1COC2(CCN(c3nc(=O)c4cc(C(F)(F)F)cc([N+](=O)[O-])c4s3)CC2)O1 [BTZ-043] | 1 (≈ 2.32 nM) |  |  |  |  |  |  |  |  |  |  |  |  |  |  |  |  |  | 
4 | CCNc1nc(N2CCOCC2)nc2ncn(Cc3ccc4ccccc4n3)c12 |  |  | inactive | > 250 | inactive | > 250 | 64 (≈ 24.9 µg/mL) | inactive | 64 (≈ 24.9 µg/mL) | 24.08 | inactive | 4 (≈ 1.56 µg/mL) | inactive | 64 (≈ 24.9 µg/mL) | 96.4 | 8 (≈ 3.12 µg/mL) | inactive | inactive | inactive
5 | Clc1nc(N2CCOCC2)nc2ncn(Cc3ccc4ccccc4c3)c12 |  |  | inactive | > 500 | inactive | > 500 | 64 (≈ 24.3 µg/mL) | inactive | 32 (≈ 12.2 µg/mL) | 4.09 | inactive | 16 (≈ 6.08 µg/mL) | inactive | 16 (≈ 6.08 µg/mL) | 65.6 | 16 (≈ 6.08 µg/mL) | inactive | inactive | inactive
6 | CN(c1nc2ncn(Cc3ccc4ccccc4c3)c2c(=O)[nH]1)C1CC1 |  |  | inactive | > 500 | inactive | > 500 | 500 (≈ 173 µg/mL) | inactive | 250 (≈ 86.4 µg/mL) | >7.8 | inactive | 16 (≈ 5.53 µg/mL) | inactive | 125 (≈ 43.2 µg/mL) | > 125 | 16 (≈ 5.53 µg/mL) | inactive | inactive | inactive
7 | O=c1[nH]c(N2CCOCC2)nc2ncn(Cc3ccc(Cl)c(Cl)c3)c12 |  |  | inactive | > 500 | inactive | > 500 | > 500 | inactive | > 500 | >7.8 | inactive | 16 (≈ 6.08 µg/mL) | inactive | > 500 | > 125 | 32 (≈ 12.2 µg/mL) | inactive | inactive | inactive
8 | CSc1nc(N2CCOCC2)nc2ncn(Cc3ccc4ccccc4c3)c12 |  |  | inactive | > 500 | inactive | > 500 | 64 (≈ 25.1 µg/mL) | inactive | 64 (≈ 25.1 µg/mL) | 5.3 | inactive | 8 (≈ 3.13 µg/mL) | inactive | 32 (≈ 12.5 µg/mL) | 42.4 | 8 (≈ 3.13 µg/mL) | inactive | inactive | inactive
9 | c1ccc2cc(Cn3cnc4nc(N5CCOCC5)nc(NC5CCCCC5)c43)ccc2c1 |  |  | inactive | > 500 | inactive | > 500 | 250 (≈ 111 µg/mL) | inactive | 125 (≈ 55.3 µg/mL) | 0.59 | inactive | 32 (≈ 14.2 µg/mL) | inactive | 64 (≈ 28.3 µg/mL) | 18.9 | 64 (≈ 28.3 µg/mL) | inactive | inactive | inactive
10 | COc1ncnc(Cn2cc(C(=O)NCCO)c3ncc(C)cc32)c1C [TBA-7371] |  | 640 (≈ 1800 nM) |  |  |  |  |  |  |  |  |  |  |  |  |  |  |  |  | 
